According to ChEMBL document CHEMBL1126645, “Nonsymmetrical bipiperidyls as inhibitors of vesicular acetylcholine storage” (J Med Chem, 1993):

Target: T1, Vesicular acetylcholine transporter (Torpedo californica, UniProt P81721)
T1 sequence (P81721 whole entry): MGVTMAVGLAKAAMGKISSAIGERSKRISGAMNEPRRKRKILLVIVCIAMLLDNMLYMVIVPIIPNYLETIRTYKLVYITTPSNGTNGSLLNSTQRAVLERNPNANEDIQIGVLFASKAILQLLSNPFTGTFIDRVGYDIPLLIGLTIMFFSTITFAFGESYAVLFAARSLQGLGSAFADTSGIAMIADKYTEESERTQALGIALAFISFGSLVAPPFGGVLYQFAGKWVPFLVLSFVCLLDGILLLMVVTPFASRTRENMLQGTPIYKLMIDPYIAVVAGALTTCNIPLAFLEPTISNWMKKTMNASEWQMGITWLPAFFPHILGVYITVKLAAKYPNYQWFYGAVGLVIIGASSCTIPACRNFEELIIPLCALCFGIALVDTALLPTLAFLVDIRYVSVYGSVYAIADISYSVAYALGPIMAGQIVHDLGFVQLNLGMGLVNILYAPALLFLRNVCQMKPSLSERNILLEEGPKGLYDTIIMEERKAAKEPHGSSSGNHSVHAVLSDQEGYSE
Experiment: Inhibition of [3H]- vesamicol binding to synaptic vesicles preparation from the electric organ of Torpedo californica
Set-up: species or system Tetronarce californica
In short: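 Run without ATP and without acetylcholine. Each drug concentration tested in duplicate, with variation below 5%. Other assay details follow an earlier published protocol.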

SMILES | IC50 [nM]
O[C@@H]1CNCC[C@H]1N1CCC(c2ccccc2)CC1 | 5000
Cc1cccc(CN2CC[C@@H](O)[C@H](N3CCC(c4ccccc4)CC3)C2)c1 | 22
O[C@@H]1CCN(Cc2ccc(Br)cc2)C[C@H]1N1CCC(c2ccccc2)CC1 | 25
O[C@@H]1CCN(Cc2ccc(F)cc2)C[C@H]1N1CCC(c2ccccc2)CC1 | 14
O[C@@H]1CCN(Cc2ccccc2F)C[C@H]1N1CCC(c2ccccc2)CC1 | 42
O=C(c1ccccc1)N1CC[C@@H](N2CCC(c3ccccc3)CC2)[C@H](O)C1 | 1900
O[C@@H]1CCN(Cc2cccc(Br)c2)C[C@H]1N1CCC(c2ccccc2)CC1 | 21
O=C(c1ccccc1I)N1CC[C@@H](O)[C@H](N2CCC(c3ccccc3)CC2)C1 | 250
O[C@@H]1CN(Cc2ccc(Br)cc2)CC[C@H]1N1CCC(c2ccccc2)CC1 | 310
Cc1ccccc1CN1CC[C@@H](O)[C@H](N2CCC(c3ccccc3)CC2)C1 | 25
Cc1ccc(CN2CC[C@@H](O)[C@H](N3CCC(c4ccccc4)CC3)C2)cc1 | 24
O=C(c1ccccc1)N1CC[C@@H](O)[C@H](N2CCC(c3ccccc3)CC2)C1 | 34
O[C@@H]1CCN(Cc2cccc(I)c2)C[C@H]1N1CCC(c2ccccc2)CC1 | 26
O=C(c1ccc(I)cc1)N1CC[C@@H](O)[C@H](N2CCC(c3ccccc3)CC2)C1 | 22
O[C@@H]1CCN(Cc2ccccc2Br)C[C@H]1N1CCC(c2ccccc2)CC1 | 22
O[C@@H]1CN(Cc2ccccc2)CC[C@H]1N1CCC(c2ccccc2)CC1 | 83
O[C@@H]1CCN(Cc2cccc(F)c2)C[C@H]1N1CCC(c2ccccc2)CC1 | 31
O[C@@H]1CCN(Cc2ccccc2)C[C@H]1N1CCC(c2ccccc2)CC1 | 30
O=[N+]([O-])c1ccc(N2CC[C@@H](O)[C@H](N3CCC(c4ccccc4)CC3)C2)cc1 | 290
O[C@@H]1CN(Cc2ccccc2Br)CC[C@H]1N1CCC(c2ccccc2)CC1 | 55
O=C(c1cccc(I)c1)N1CC[C@@H](O)[C@H](N2CCC(c3ccccc3)CC2)C1 | 39
O[C@@H]1CCNC[C@H]1N1CCC(c2ccccc2)CC1 | 2900
